≈ marks a conversion by molar mass, not a printed value.
Legend:
Saccharomyces cerevisiae [1] = experiment: Antifungal activity against Saccharomyces cerevisiae Sc7; type: functional
Candida albicans = experiment: Antifungal activity against Candida albicans SC5314; type: functional
Saccharomyces cerevisiae [2] = experiment: Antifungal activity against Saccharomyces cerevisiae 1353; type: functional
How it was run: (§1)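 Agar-well diffusion on mutant yeast lawns (1140 ise1 rad52; 1353 ISE+ rad52 top1; 1138 ise2 rad52). Stationary-phase YEPD cultures resuspended in 0.9% saline to 25% transmission at 600 nm, flooded onto YEPD agar with 0.8% Noble agar overlay, dried. Samples in DMSO-MeOH (1:1) added to 6-7 mm wells; nystatin control at 20 μg/mL; 30 °C, 36–48 h; IC12 (dose giving 12-mm zone) from dose–response curve.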

Saccharomyces cerevisiae [3] = experiment: Antifungal activity against Saccharomyces cerevisiae 1138; type: functional; how it was run: as §1
Saccharomyces cerevisiae [4] = experiment: Antifungal activity against Saccharomyces cerevisiae 1140; type: functional; how it was run: as §1
M109 = experiment: Cytotoxicity against mouse M109 cells; type: functional, cell-based

| MIC (Saccharomyces cerevisiae [1]) [µg/mL] | MIC (Candida albicans) [µg/mL] | SMILES | IC12 (Saccharomyces cerevisiae [2]) [µg/mL] | IC12 (Saccharomyces cerevisiae [3]) [µg/mL] | IC12 (Saccharomyces cerevisiae [4]) [µg/mL] | IC50 (M109) [µg/mL] |
| --- | --- | --- | --- | --- | --- | --- |
| 6.25 (≈ 15.7 µM) | 12.5 (≈ 31.4 µM) | C[C@H]1CCC([C@H](C)[C@H]2CC[C@H]3[C@@H]4CC=C5C[C@@H](O)CC[C@]5(C)[C@H]4CC[C@]23C)=NC1 | 0.69 | 0.88 | 1.12 |  |
| 6.25 (≈ 15.1 µM) | < 3.1 | C[C@H](C1=NC[C@](C)(O)CC1)[C@H]1CC[C@H]2[C@@H]3CC=C4C[C@@H](O)CC[C@]4(C)[C@H]3CC[C@]12C | 4 | 0.35 | 2.5 | 31.2 (≈ 75.4 µM) |
| 200 (≈ 484 µM) | 400 (≈ 967 µM) | C[C@H]1CCC([C@H](C)[C@H]2CC[C@H]3[C@@H]4CC=C5[C@@H](O)[C@@H](O)CC[C@]5(C)[C@H]4CC[C@]23C)=NC1 | 24 | 10 | 23 | 10.5 (≈ 25.4 µM) |
|  |  | C[C@H]1CCC([C@H](C)[C@H]2CC[C@H]3[C@@H]4CCC5=CC(=O)CC[C@]5(C)[C@H]4CC[C@]23C)=NC1 | 50 | 14 | 45 | 16.8 (≈ 42.5 µM) |
| 100 (≈ 242 µM) | 200 (≈ 484 µM) | C[C@H]1CCC([C@@H](C)[C@H]2CC[C@H]3[C@@H]4CC=C5[C@@H](O)[C@@H](O)CC[C@]5(C)[C@H]4CC[C@]23C)=NC1 | > 50 | 12 | 10 | 15.5 (≈ 37.5 µM) |
| 12.5 (≈ 13.5 µM) | 1.6 (≈ 1.73 µM) | C[C@@H]1[C@H](O)[C@@H](C)/C=C/C=C/C=C/C=C/C=C/C=C/C=C/[C@H](O[C@@H]2O[C@H](C)[C@@H](O)[C@H](N)[C@@H]2O)C[C@@H]2O[C@](O)(C[C@@H](O)C[C@@H](O)[C@H](O)CC[C@@H](O)C[C@@H](O)CC(=O)O[C@H]1C)C[C@H](O)[C@H]2C(=O)O [AMPHOTERICIN B] | 25 | 8.1 | 15.6 | 7.5 (≈ 8.12 µM) |
|  |  | C[C@H]1CC[C@@H]([C@@H](C)[C@H]2CC[C@H]3[C@@H]4CC=C5C[C@@H](O)CC[C@]5(C)[C@H]4CC[C@]23C)NC1 [VERAMILINE] | 4 | 3 | 3 |  |
| 6.25 (≈ 15.7 µM) | 25 (≈ 62.9 µM) | C[C@H]1CCC([C@@H](C)[C@H]2CC[C@H]3[C@@H]4CC=C5C[C@@H](O)CC[C@]5(C)[C@H]4CC[C@]23C)=NC1 [VERAZINE] | 0.14 | 0.14 | 0.25 | 12.5 (≈ 31.4 µM) |

| SMILES | MIC (Saccharomyces cerevisiae [1]) [µg/mL] | MIC (Candida albicans) [µg/mL] | IC12 (Saccharomyces cerevisiae [2]) [µg/mL] | IC12 (Saccharomyces cerevisiae [3]) [µg/mL] | IC12 (Saccharomyces cerevisiae [4]) [µg/mL] | IC50 (M109) [µg/mL] |
| --- | --- | --- | --- | --- | --- | --- |
| Cc1cnc([C@H](C)[C@H]2CC[C@H]3[C@@H]4CC=C5C[C@@H](O)CC[C@]5(C)[C@H]4CC[C@]23C)c(O)c1 [ECLIPTALBINE] | 20 (≈ 48.8 µM) | 20 (≈ 48.8 µM) | 0.4 | 0.04 | 0.7 | > 20 |
| CC(=O)N1CCN(c2ccc(OCC3COC(Cn4ccnc4)(c4ccc(Cl)cc4Cl)O3)cc2)CC1 (centres undefined) [KETOCONAZOLE] | 1.6 (≈ 3.01 µM) | < 0.8 | 9.4 | 2.5 | 4.8 | 17 (≈ 32 µM) |
